The record followed here is ChEMBL document CHEMBL1125885, “Dopamine autoreceptor agonists as potential antipsychotics. 3.6-Propyl-4,5,5a,6,7,8-hexahydrothiazolo[4,5-f]quinolin-2-amine” (J Med Chem, 1991).

One experiment concerns Mus musculus. Kind of experiment: Effective dose required to inhibit the Locomotor activity in mouse after ip administration. It counts as functional.
Experiment [1] deals with Rattus norvegicus. Kind of experiment: Values for the reversal of the increase in DOPA levels in the striatum of GBL-treated rats after ip administration of 10 mg/Kg. It counts as functional. The procedure, abridged: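 Male Long-Evans rats were given the compound ip at 10 mg/kg 1 h before sacrifice. GBL (750 mg/kg ip) was given 30 min and NSD 1015 (100 mg/kg ip) 25 min before sacrifice. Striatal DOPA was measured by HPLC with electrochemical detection. The value is the percent reversal of the GBL-induced DOPA increase; n = 4 or 5 rats.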

In experiment [2] the test system is Rattus norvegicus. Description: Effective dose required to inhibit the Locomotor activity in Rat after po administration. It counts as functional.
For experiment [3], the species on record is Rattus norvegicus. Description: Compound was tested for effect on brain DOPA synthesis in the striatum of NSD 1015 rat. It is filed as functional. The procedure, abridged: (§1)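 Rats were dosed with NSD 1015 at 100 mg/kg ip 25 min before sacrifice and received no GBL. Test compound was given ip 1 h before sacrifice. Striatal DOPA was measured by HPLC with electrochemical detection and expressed as percent of control, n = 4 rats. Significance was set at p < 0.05 vs control.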

Experiment [4] has as its system Rattus norvegicus. Kind of experiment: Compound was tested for inhibition of locomotor activity after sc administration in rat. It is filed as functional. Put shortly:
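Spontaneous exploratory locomotor activity in rats after sc dosing. […] 5-12 animals were used per dose.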

Experiment [5] relates to Rattus norvegicus. Kind of experiment: Dose to effect on Brain DOPA synthesis upon ip administration. It is filed as functional. Put shortly:
as §1

The test system of experiment [6] is Rattus norvegicus. Kind of experiment: Compound was tested for stimulation of locomotor activity after sc administration in rat. It is filed as functional.
Experiment [7] concerns Rattus norvegicus. Description: Percentage inhibition of DA neural firing after administration the compound at a dose of 2.5 mg/Kg through ip route in rats. It is filed as functional. The settings on record: for inhibition in vivo at 2.5 mg/kg: Rattus norvegicus, ip.
A short description of experiment [8]: Compound was tested for inhibition of Sidman conditioned avoidance in squirrel monkeys upon peroral administration. It is filed as functional. The settings on record: Cercopithecidae, po. The procedure, abridged:
(§2)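 Sidman avoidance in squirrel monkeys with oral dosing. ED50 (95% CL) is derived from three doses, with four animals tested per dose.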

Experiment [9] can be described thus: Minimal effective oral dose that induced EPS signs in at least one squirrel monkey upon peroral administration. It is filed as functional, Cercopithecidae.
The test system of experiment [10] is Rattus norvegicus. Description: Values for the reversal of the increase in DOPA levels in the striatum of GBL-treated rats after ip administration. It counts as functional. Put shortly:
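Male Long-Evans rats received test compound ip 1 h before sacrifice, GBL 750 mg/kg ip 30 min before, and NSD 1015 100 mg/kg ip 25 min before. Striatal DOPA was quantified by HPLC with electrochemical detection, n = 4 or 5 rats. ED50 (95% CI) is the dose reversing the GBL-induced DOPA rise.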

In the next experiment the target is D(1A) dopamine receptor (Rattus norvegicus, UniProt P18901). Description: In vitro binding affinity towards dopamine receptor D1 in rat striatal membrane using [3H]-SCH- 23390. It counts as cell membranes, Striatum. Put shortly:
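Dopamine D1 binding in rat striatal membranes with the selective D1 antagonist [3H]SCH23390. IC50 comes from four or five compound concentrations, each run in triplicate, fitted by nonlinear regression.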

A short description of experiment [11]: Compound was tested for inhibition of Sidman conditioned avoidance in squirrel monkeys upon peroral administration. The settings on record: po. It counts as functional. Put shortly:
as §2

The species entered for experiment [12] is Rattus norvegicus. Description: The compound was tested for effect on brain DOPA synthesis in the striatum of NSD 1015 rat. It is filed as functional. Put shortly: as §1
Experiment [13] concerns Rattus norvegicus. Description: Effective dose for the reversal of the increase in DOPA levels in the striatum of GBL-treated rats after ip administration. It counts as functional. Put shortly: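 Male Long-Evans rats got test compound ip 1 h before sacrifice, GBL 750 mg/kg ip 30 min before and NSD 1015 100 mg/kg ip 25 min before. Striatal DOPA was measured by HPLC with electrochemical detection, n = 4 or 5 rats. ED50 (95% CI) is the dose reversing the GBL-induced DOPA rise; percent reversal at a single test dose is given otherwise.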

Experiment [14] deals with Rattus norvegicus. Kind of experiment: Effective dose required to inhibit the Locomotor activity in rat after po administration. It counts as functional. The procedure, abridged: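 Inhibition of spontaneous locomotor activity in rats after oral dosing. ED50 is generated from four to six doses, with 5-12 animals per dose.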
A further experiment deals with D(2) dopamine receptor (Rattus norvegicus, UniProt P61169). Description: Binding affinity towards dopamine receptor D2 in rat striatal membrane using [3H]spiperone. It is filed as cell membranes, Striatum.
D(2) dopamine receptor, sequence (P61169 whole entry): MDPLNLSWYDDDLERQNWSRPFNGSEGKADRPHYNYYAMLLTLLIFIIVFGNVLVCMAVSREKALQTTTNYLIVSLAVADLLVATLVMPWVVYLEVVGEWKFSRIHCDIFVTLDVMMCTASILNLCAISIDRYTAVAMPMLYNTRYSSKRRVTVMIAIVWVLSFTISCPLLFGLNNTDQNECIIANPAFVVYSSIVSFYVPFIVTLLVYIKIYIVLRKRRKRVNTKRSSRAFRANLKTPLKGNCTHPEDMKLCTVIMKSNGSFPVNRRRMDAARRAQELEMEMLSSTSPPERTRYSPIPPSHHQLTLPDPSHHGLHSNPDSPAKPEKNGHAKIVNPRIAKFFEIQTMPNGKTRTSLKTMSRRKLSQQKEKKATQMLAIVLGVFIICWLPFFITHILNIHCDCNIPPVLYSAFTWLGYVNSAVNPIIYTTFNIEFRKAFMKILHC
Experiment [15] has as its target D(2) dopamine receptor (Rattus norvegicus) (UniProt P61169). Kind of experiment: Compound at 10E-5 M was tested in vitro for binding affinity towards dopamine receptor D2 in rat striatal membrane by using [3H]spiperone as radioligand. The settings on record: Striatum. It is filed as cell membranes.
The test system of experiment [16] is Rattus norvegicus. Description: Percentage inhibition of DA neural firing after administration the compound at a dose of 0.25 mg/kg through ip route in rats. It counts as functional. The settings on record: route intraperitoneal.
Where [17] appears, read: Mus musculus, ip, read-out: ED50.
Where [18] appears, read: Rattus norvegicus, po, read-out: ED50.
The mark [19] stands for this setting: Rattus norvegicus, sc, read-out: ED50.

Each structure is given as a SMILES string.

D(2) dopamine receptor (Rattus norvegicus), sequence (P61169 whole entry): as above
D(1A) dopamine receptor, sequence (P18901 whole entry): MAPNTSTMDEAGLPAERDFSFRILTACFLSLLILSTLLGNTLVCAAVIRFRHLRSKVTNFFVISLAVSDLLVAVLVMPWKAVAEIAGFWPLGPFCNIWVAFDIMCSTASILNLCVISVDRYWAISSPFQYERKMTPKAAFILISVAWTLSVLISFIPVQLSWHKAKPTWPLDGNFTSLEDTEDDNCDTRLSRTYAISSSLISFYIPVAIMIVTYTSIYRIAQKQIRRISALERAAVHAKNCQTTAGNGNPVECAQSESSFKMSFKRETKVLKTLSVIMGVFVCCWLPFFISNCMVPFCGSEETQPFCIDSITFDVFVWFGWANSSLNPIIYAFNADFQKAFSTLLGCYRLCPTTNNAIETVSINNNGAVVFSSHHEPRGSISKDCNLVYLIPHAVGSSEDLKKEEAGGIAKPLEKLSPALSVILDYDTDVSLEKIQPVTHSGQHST

The term ED50 denotes the midpoint of the dose-response relation. By Inhibition is commonly meant the percentage by which the read-out fell short of the control. On to `CCCN1CCC=C2c3nc(N)sc3CC[C@@H]21` (stereo in doubt; (-)-6), for which the ED50 in the experiment with Mus musculus is 20.4 mg/kg; with Rattus norvegicus [2], above 30 mg/kg; in the experiment with Rattus norvegicus [4] it was 2.5 mg/kg; in the experiment with Rattus norvegicus [6], above 30 mg/kg; in experiment [8] it was above 30 mg/kg. In the experiment with Rattus norvegicus [1], the Reversal was found to be 14%. The compound further displayed a Control in the experiment filed under Rattus norvegicus [3] of 153.2%. In the experiment with Rattus norvegicus [5], this compound yielded a Dose of 20 mg/kg. This compound displayed an Inhibition in the experiment on Rattus norvegicus [7] of 22%.

For orientation: IC50 means the concentration that gives 50% inhibition. For `CCCN1CCC=C2c3nc(N)sc3CC[C@@H]21` (stereo in doubt; (+)-6), the ED50 was 3.7 mg/kg with Mus musculus; 7 mg/kg in the experiment on Rattus norvegicus [2]; 1.3 mg/kg with Rattus norvegicus [10]; 0.3 mg/kg in the experiment with Rattus norvegicus [4]; 6.8 mg/kg in the experiment on Rattus norvegicus [6]; 8.3 mg/kg in experiment [11]. For the same compound, the “EPS MED” value in experiment [9] is above 30 mg/kg. In addition, the Dose in the experiment with Rattus norvegicus [5] stood at 2.5 mg/kg. The compound further gave a 50% inhibitory concentration (IC50) at D(1A) dopamine receptor above 10 µM. In the experiment on Rattus norvegicus [7], this compound displayed an Inhibition of 91%. In addition, the Control in the experiment filed under Rattus norvegicus [12] stood at 52.4%.

Regarding `Nc1nc2c(s1)CCC1NCCCC21` (stereo in doubt; 26) [listing 1 of 2 here], the ED50 with Mus musculus (setting [17]) is above 30 mg/kg.

The inhibition in vivo is the relative decrease from the control value, in per cent. Turning to `CCCN1CCC=C(c2csc(N)n2)C1`, the ED50 in the experiment on Mus musculus (setting [17]) was 4.3 mg/kg; in the experiment with Rattus norvegicus [13], 1.3 mg/kg; with Rattus norvegicus [14], 3.1 mg/kg. For the same compound, the values for the IC50 on D(1A) dopamine receptor and at D(2) dopamine receptor were 10 µM and 0.574 µM, respectively. 2.5 mg/kg produced 100% inhibition in vivo in the experiment with Rattus norvegicus [7].

By inhibition is commonly meant the change of the read-out against control, counted positive when it falls. On to `CCCN1CCC=C2c3nc(N)sc3CCCC21` (stereo not drawn), for which the ED50 is above 20 mg/kg in the experiment on Mus musculus (setting [17]) and above 30 mg/kg in the experiment with Rattus norvegicus [2] (setting [18]). Also, the inhibition in experiment [15] was 18%.

As for `CCCN1CC=C2c3nc(N)sc3CCC2C1` (stereo not drawn), the ED50 with Mus musculus (setting [17]) was above 30 mg/kg. The IC50 at D(1A) dopamine receptor was above 10 µM.

With `CCCN1CCCC2c3nc(N)sc3CCC21` (stereo in doubt; 28) [listing 1 of 2 here], the ED50 with Mus musculus is above 30 mg/kg.

The compound `Nc1nc2c(s1)CCC1NCCCC21` (stereo in doubt; 27) registered an inhibition in [15] of 10%.

`CCCN1CCCC2c3nc(N)sc3CCC21` (stereo in doubt; 29): the ED50 in the experiment with Mus musculus came out at 7 mg/kg. The Reversal with Rattus norvegicus [1] was 100%. Moreover, the results for the IC50 on D(1A) dopamine receptor and on D(2) dopamine receptor were above 10 µM and 1.24 µM, respectively. Also, the inhibition in vivo at 2.5 mg/kg in the experiment with Rattus norvegicus [7] was 94%.

On to `CCCN1CCC2=C(C1)c1nc(N)sc1CC2`, for which the IC50 at D(1A) dopamine receptor is above 10 µM.

In experiment [15], `Nc1nc2c(s1)CCC1NCCCC21` (stereo in doubt; 26) [listing 2 of 2 here] showed an inhibition of 14%.

As to `CCCN1CCCC(c2cccc(O)c2)C1` (single isomer, unassigned; (+)), in the experiment with Rattus norvegicus [1], the Reversal is listed as 58%. Moreover, the ED50 in the experiment with Rattus norvegicus [4] (setting [19]) was found to be 3 mg/kg; in the experiment on Rattus norvegicus [6] (setting [19]), 5.8 mg/kg. In addition, in the experiment with Rattus norvegicus [7], the inhibition in vivo at 2.5 mg/kg stood at 100%.

Regarding `CCCN1CCCC2c3nc(N)sc3CCC21` (stereo in doubt; 28) [listing 2 of 2 here], in [15], the inhibition was 16%.

As for `CCCN1CCC2=C(CCc3sc(N)nc32)C1`, the ED50 with Mus musculus (setting [17]) was 18.8 mg/kg. The 50% inhibitory concentration (IC50) on D(1A) dopamine receptor came out at 10 µM.

In the case of `CCCN1CCCC2c3nc(N)sc3CCCC21` (stereo not drawn), in the experiment on Mus musculus (setting [17]), the ED50 is above 30 mg/kg. The compound also had an inhibition in experiment [15] of 10%.

`CN1CCc2cccc3c2[C@H]1Cc1ccc(O)c(O)c1-3` [APOMORPHINE]: the ED50 is 6.9 mg/kg with Mus musculus (setting [17]), 0.03 mg/kg with Rattus norvegicus [4] (setting [19]), 0.07 mg/kg in the experiment with Rattus norvegicus [6] (setting [19]) and above 30 mg/kg in the experiment on Rattus norvegicus [14]. The compound also yielded an inhibition in vivo at 0.25 mg/kg in the experiment with Rattus norvegicus [16] of 100%.

As for `CSc1ccc2c(c1)N(CCC1CCCCN1C)c1ccccc1S2` (stereo not drawn) [THIORIDAZINE], in experiment [9], the “EPS MED” value was below 2.5 mg/kg. In [11], the 50% effect level (ED50) was put at a dose of 3.9 mg/kg.

Regarding `CCCN1CCC=C2c3nc(N)sc3CCC21` (racemic), the ED50 was determined as 9.4 mg/kg in the experiment with Mus musculus (setting [17]); 18.9 mg/kg in the experiment on Rattus norvegicus [2] (setting [18]); 4 mg/kg in the experiment with Rattus norvegicus [10]; 0.9 mg/kg in the experiment on Rattus norvegicus [4] (setting [19]); 14.5 mg/kg in the experiment with Rattus norvegicus [6] (setting [19]); 11.2 mg/kg in [11]. Further, the “EPS MED” value in experiment [9] was above 10 mg/kg. In addition, in the experiment filed under Rattus norvegicus [3], the Control is recorded as 63%. This compound yielded a Dose in the experiment with Rattus norvegicus [5] of 5 mg/kg. Also, the half-maximal inhibitory concentration (IC50) at D(1A) dopamine receptor was above 10 µM. The inhibition in vivo at 2.5 mg/kg in the experiment on Rattus norvegicus [7] turned out to be 100%.
